Among the data in ChEMBL document CHEMBL1133995, “Synthesis and P2Y receptor activity of a series of uridine dinucleoside 5'-polyphosphates” (Bioorg Med Chem Lett, 2001) are EC50 values, retold here.

What all share (type): functional, cell-based
One test concerns the target P2Y purinoceptor 1 (Homo sapiens, UniProt P47900). Nature of the test: Agonist activity evaluated as change in the level of cytosolic calcium in 1321N astrocytoma cells infected with a retrovirus encoding the human P2Y1 receptor at 100 uM; IA is inactive.
Test [1] addresses T1, P2Y purinoceptor 2 (Homo sapiens, UniProt P41231). Nature of the test: Agonist activity evaluated as change in the level of cytosolic calcium in 1321N astrocytoma cells infected with a retrovirus encoding the human P2Y2 receptor.
Test [2] addresses T2, P2Y purinoceptor 4 (Homo sapiens, UniProt P51582). Kind of test: Agonist activity evaluated as change in the level of cytosolic calcium in 1321N astrocytoma cells infected with a retrovirus encoding the human P2Y4 receptor.
The next test addresses P2Y purinoceptor 6 (Homo sapiens, UniProt Q15077). Kind of test: Agonist activity evaluated as change in the level of cytosolic calcium in 1321N astrocytoma cells infected with a retrovirus encoding the human P2Y6 receptor. Summed up: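 Cells grown to confluence, then loaded with Fluo-3 AM (2.5 μM final) for 60 min at 25 °C in buffer (mM: KCl 10.0, NaCl 118, CaCl2 2.5, MgCl2 1.0, HEPES 20, glucose 10; pH 7.4). Dye washed off. Activation read as change in fluorescence intensity on FLIPR (cytosolic calcium mobilization). Agonist potency given as EC50.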

The target in test [3] is T1, P2Y purinoceptor 2. Kind of test: Agonist activity evaluated as change in the level of cytosolic calcium in 1321N astrocytoma cells infected with a retrovirus encoding the human P2Y2 receptor at 100 uM; IA is inactive.
Test [4] concerns the target T2, P2Y purinoceptor 4. Nature of the test: Agonist activity evaluated as change in the level of cytosolic calcium in 1321N astrocytoma cells infected with a retrovirus encoding the human P2Y4 receptor at 100 uM; IA is inactive.

T2 sequence (P51582 whole entry): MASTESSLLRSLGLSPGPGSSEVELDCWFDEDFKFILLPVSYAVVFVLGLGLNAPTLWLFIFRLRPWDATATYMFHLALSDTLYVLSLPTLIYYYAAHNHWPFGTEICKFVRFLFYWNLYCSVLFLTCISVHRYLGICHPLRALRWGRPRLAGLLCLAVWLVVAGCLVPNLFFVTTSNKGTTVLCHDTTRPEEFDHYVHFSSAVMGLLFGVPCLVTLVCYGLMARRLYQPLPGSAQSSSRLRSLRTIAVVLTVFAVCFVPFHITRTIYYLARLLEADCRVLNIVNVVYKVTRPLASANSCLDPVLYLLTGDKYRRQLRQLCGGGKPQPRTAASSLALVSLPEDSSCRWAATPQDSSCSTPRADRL
T1 sequence (P41231 whole entry): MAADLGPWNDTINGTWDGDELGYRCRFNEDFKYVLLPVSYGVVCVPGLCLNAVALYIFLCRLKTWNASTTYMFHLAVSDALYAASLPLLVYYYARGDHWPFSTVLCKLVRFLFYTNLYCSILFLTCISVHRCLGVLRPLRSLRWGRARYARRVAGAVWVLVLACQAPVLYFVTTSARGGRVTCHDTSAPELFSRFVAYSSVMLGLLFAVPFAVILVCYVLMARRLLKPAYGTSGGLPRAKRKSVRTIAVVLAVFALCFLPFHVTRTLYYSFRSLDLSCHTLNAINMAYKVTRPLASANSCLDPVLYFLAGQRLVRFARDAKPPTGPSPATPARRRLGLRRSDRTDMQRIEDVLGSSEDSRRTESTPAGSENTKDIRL
P2Y purinoceptor 6, sequence (Q15077 whole entry): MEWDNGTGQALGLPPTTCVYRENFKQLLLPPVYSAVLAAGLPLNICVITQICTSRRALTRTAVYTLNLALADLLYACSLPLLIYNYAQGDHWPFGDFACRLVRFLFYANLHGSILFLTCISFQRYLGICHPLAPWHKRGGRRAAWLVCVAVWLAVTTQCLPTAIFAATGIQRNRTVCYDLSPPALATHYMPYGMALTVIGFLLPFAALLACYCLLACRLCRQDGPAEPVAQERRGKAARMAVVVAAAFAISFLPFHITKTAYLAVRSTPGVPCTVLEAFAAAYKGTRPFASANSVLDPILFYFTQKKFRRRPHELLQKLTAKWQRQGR
P2Y purinoceptor 1, sequence (P47900 whole entry): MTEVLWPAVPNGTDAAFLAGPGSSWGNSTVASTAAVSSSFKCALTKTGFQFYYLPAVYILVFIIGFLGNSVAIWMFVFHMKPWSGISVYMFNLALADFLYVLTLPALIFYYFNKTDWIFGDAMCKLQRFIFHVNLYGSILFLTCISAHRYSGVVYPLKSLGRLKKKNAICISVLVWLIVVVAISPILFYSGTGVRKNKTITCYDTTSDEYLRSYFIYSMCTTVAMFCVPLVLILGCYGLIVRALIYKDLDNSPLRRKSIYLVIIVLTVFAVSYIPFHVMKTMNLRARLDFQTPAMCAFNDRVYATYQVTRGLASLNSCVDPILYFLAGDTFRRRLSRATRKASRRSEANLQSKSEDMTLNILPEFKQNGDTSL

What is called EC50 is the concentration at which the effect is half-maximal. Regarding `O=c1ccn([C@@H]2O[C@H](COP(=O)(O)OP(=O)(O)OP(=O)(O)OC[C@@H]3O[C@H](n4ccc(=O)[nH]c4=O)[C@@H](O)[C@H]3O)[C@@H](O)[C@H]2O)c(=O)[nH]1`, the EC50 result on P2Y purinoceptor 1 was “Not Active”; at P2Y purinoceptor 2 [1], 22 µM; at P2Y purinoceptor 4 [2] it was over 100 µM; on P2Y purinoceptor 6, 0.2 µM.

Regarding `O=c1ccn([C@@H]2O[C@H](COP(=O)(O)OP(=O)(O)OP(=O)(O)OP(=O)(O)OC[C@@H]3O[C@H](n4ccc(=O)[nH]c4=O)[C@@H](O)[C@H]3O)[C@@H](O)[C@H]2O)c(=O)[nH]1`, the figures for the EC50 result at P2Y purinoceptor 1, on P2Y purinoceptor 4 [2] and at P2Y purinoceptor 6 were “Not Active”, 0.4 µM and 20 µM, respectively.

For `O=c1ccn([C@@H]2O[C@H](COP(=O)(O)OP(=O)(O)OP(=O)(O)OP(=O)(O)OP(=O)(O)OP(=O)(O)OP(=O)(O)OC[C@@H]3O[C@H](n4ccc(=O)[nH]c4=O)[C@@H](O)[C@H]3O)[C@@H](O)[C@H]2O)c(=O)[nH]1`, the EC50 result at P2Y purinoceptor 1 was “Not Active”; at P2Y purinoceptor 2 [1], 8.4 µM; on P2Y purinoceptor 4 [2], over 30 µM; on P2Y purinoceptor 6, over 100 µM.

For `O=c1ccn([C@@H]2O[C@H](COP(=O)(O)OP(=O)(O)OP(=O)(O)OP(=O)(O)OP(=O)(O)OC[C@@H]3O[C@H](n4ccc(=O)[nH]c4=O)[C@@H](O)[C@H]3O)[C@@H](O)[C@H]2O)c(=O)[nH]1`, the EC50 entry on P2Y purinoceptor 1 was “Not Active”; on P2Y purinoceptor 2 [1] it was 5.6 µM; at P2Y purinoceptor 4 [2] it was over 20 µM; on P2Y purinoceptor 6, over 30 µM.

For `O=c1ccn([C@@H]2O[C@H](COP(=O)(O)OP(=O)(O)OP(=O)(O)OP(=O)(O)OP(=O)(O)OP(=O)(O)OC[C@@H]3O[C@H](n4ccc(=O)[nH]c4=O)[C@@H](O)[C@H]3O)[C@@H](O)[C@H]2O)c(=O)[nH]1`, the EC50 entry was “Not Active” at P2Y purinoceptor 1, 9.8 µM at P2Y purinoceptor 2 [1], over 30 µM at P2Y purinoceptor 4 [2] and over 30 µM on P2Y purinoceptor 6.

Take `O=c1ccn([C@@H]2O[C@H](COP(=O)(O)OP(=O)(O)OC[C@@H]3O[C@H](n4ccc(=O)[nH]c4=O)[C@@H](O)[C@H]3O)[C@@H](O)[C@H]2O)c(=O)[nH]1`: the EC50 result is “Not Active” on P2Y purinoceptor 1, “Not Active” on P2Y purinoceptor 2 [3], “Not Active” on P2Y purinoceptor 4 [4] and over 30 µM on P2Y purinoceptor 6.

Consider `O=c1ccn([C@@H]2O[C@H](COP(=O)(O)OP(=O)(O)OP(=O)(O)O)[C@@H](O)[C@H]2O)c(=O)[nH]1` [URIDINE TRIPHOSPHATE], for which the EC50 result at P2Y purinoceptor 1 is “Not Active”; at P2Y purinoceptor 2 [1] it was 0.03 µM; at P2Y purinoceptor 4 [2], 0.1 µM; at P2Y purinoceptor 6, over 10 µM.

With `O=c1ccn([C@@H]2O[C@H](COP(=O)(O)OP(=O)(O)O)[C@@H](O)[C@H]2O)c(=O)[nH]1` [URIDINE_DIPHOSPHATE], the 50% effective concentration (EC50) result on P2Y purinoceptor 1 is “Not Active”; on P2Y purinoceptor 2 [1], over 10 µM; on P2Y purinoceptor 4 [4], “Not Active”; at P2Y purinoceptor 6, 0.1 µM.
